One compound from ChEMBL document CHEMBL4043093, “2-Oxo-3, 4-dihydropyrimido[4, 5-d]pyrimidinyl derivatives as new irreversible pan fibroblast growth factor receptor (FGFR) inhibitors” (Eur J Med Chem, 2017) can be followed below.

Each structure is given as a SMILES string.

One assay relates to SW780. In words: Antiproliferative activity against human FGFR3-amplified SW780 cells after 5 days by SRB assay. To be noted: SW780, 120 h.
Assay [1] deals with RAC-gamma serine/threonine-protein kinase (Homo sapiens) (UniProt Q9Y243). As to the kind of experiment: Inhibition of wild-type human partial length AKT3 expressed in Escherichia coli BL21 assessed as residual activity at 1000 nM after 30 mins by Kinomescan method relative to control.
Assay [2] concerns ALK tyrosine kinase receptor (Homo sapiens), Q9UM73 [C1156Y]. In words: Inhibition of wild-type human partial length ALK C1156Y mutant (I1088 to E1409 residues) expressed in HEK293 cells assessed as residual activity at 1000 nM after 30 mins by Kinomescan method relative to control. The class given is cell-based.
The target in assay [3] is Calcium/calmodulin-dependent protein kinase type 1D (Homo sapiens) (UniProt Q8IU85). As to the kind of experiment: Inhibition of wild-type human partial length CAMK1D (M1 to K299 residues) expressed in Escherichia coli BL21 assessed as residual activity at 1000 nM after 30 mins by Kinomescan method relative to control.
Assay [4] deals with Cyclin-dependent kinase 9 (Homo sapiens) (UniProt P50750). In words: Inhibition of wild-type human full length CDK9 (M1 to F372 residues) expressed in Escherichia coli BL21 assessed as residual activity at 1000 nM after 30 mins by Kinomescan method relative to control. The method in brief:
(§1)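 Single-point screen at a fixed 1 µM, run within a 456-kinase DiscoveRx KINOMEscan panel. Each kinase's read-out is Percent Control, i.e. signal relative to a control without compound. Hits were scored by a Percent Control < 35 cut-off, and an S(35) selectivity score was calculated across the non-mutant kinases.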

Assay [5] deals with Casein kinase I isoform gamma-2 (Homo sapiens) (UniProt P78368). As to the kind of experiment: Inhibition of wild-type human full length CSNK1G2 (M1 to K415 residues) expressed in Escherichia coli BL21 assessed as residual activity at 1000 nM after 30 mins by Kinomescan method relative to control. In short, it runs like this: as §1
For assay [6], the target named is Casein kinase II subunit alpha' (Homo sapiens) (UniProt P19784). As to the kind of experiment: Inhibition of wild-type human full length CSNK2A2 (M1 to R350 residues) expressed in HEK293 cells assessed as residual activity at 1000 nM after 30 mins by Kinomescan method relative to control. The class given is cell-based. In short, it runs like this: as §1
For assay [7], the target named is Death-associated protein kinase 3 (Homo sapiens) (UniProt O43293). In words: Inhibition of wild-type human partial length DAPK3 (M1 to A277 residues) expressed in Escherichia coli BL21 assessed as residual activity at 1000 nM after 30 mins by Kinomescan method relative to control.
Assay [8] has as its target Fibroblast growth factor receptor 4 (Homo sapiens, UniProt P22455). In words: Inhibition of wild-type human partial length FGFR4 (G402 to E713 residues) expressed in Escherichia coli BL21 assessed as residual activity at 1000 nM after 30 mins by Kinomescan method relative to control.
Assay [9] addresses Inhibitor of nuclear factor kappa-B kinase subunit epsilon (Homo sapiens) (UniProt Q14164). In words: Inhibition of wild-type human full length IKK-epsilon (M1 to V716 residues) expressed in HEK293 cells assessed as residual activity at 1000 nM after 30 mins by Kinomescan method relative to control. Type of assay: cell-based. The method in brief:
(§2)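 Single-concentration screen at 1 µM across a 456-kinase KINOMEscan panel. The read-out is Percent Control for each kinase.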

Assay [10] deals with Mast/stem cell growth factor receptor Kit (Homo sapiens), P10721 [D816V]. As to the kind of experiment: Inhibition of human partial length KIT D816V mutant (I571 to D952 residues) expressed in Escherichia coli BL21 assessed as residual activity at 1000 nM after 30 mins by Kinomescan method relative to control. The method in brief: (§3)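 KINOMEscan binding panel of 456 kinases, with the test compound at a single concentration of 1 µM. Read-out is Percent Control.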

The target of assay [11] is Maternal embryonic leucine zipper kinase (Homo sapiens) (UniProt Q14680). In words: Inhibition of wild-type human full length MELK (M1 to V651 residues) expressed in Escherichia coli BL21 assessed as residual activity at 1000 nM after 30 mins by Kinomescan method relative to control. The method in brief: as §2
Assay [12] deals with Hepatocyte growth factor receptor (Homo sapiens), P08581 [Y1235D]. In words: Inhibition of human partial length MET Y1235D mutant (D1010 to S1367 residues) expressed in Escherichia coli BL21 assessed as residual activity at 1000 nM after 30 mins by Kinomescan method relative to control. In short, it runs like this: as §3
The target in assay [13] is Dual specificity mitogen-activated protein kinase kinase 7 (Homo sapiens) (UniProt O14733). As to the kind of experiment: Inhibition of wild-type human full length MKK7 (M1 to R419 residues) expressed in HEK293 cells assessed as residual activity at 1000 nM after 30 mins by Kinomescan method relative to control. The class given is cell-based. The method in brief: as §2

For assay [14], the target named is Myosin light chain kinase (Homo sapiens) (UniProt Q32MK0). As to the kind of experiment: Inhibition of wild-type human partial length MLCK (D488 to K800 residues) expressed in Escherichia coli BL21 assessed as residual activity at 1000 nM after 30 mins by Kinomescan method relative to control.
Assay [15] has as its target Serine/threonine-protein kinase 4 (Homo sapiens) (UniProt Q13043). As to the kind of experiment: Inhibition of wild-type human full length MST1 (M1 to F487 residues) expressed in Escherichia coli BL21 assessed as residual activity at 1000 nM after 30 mins by Kinomescan method relative to control. The method in brief: as §2
The target in assay [16] is Phosphorylase b kinase gamma catalytic chain, skeletal muscle/heart isoform (Homo sapiens) (UniProt Q16816). In words: Inhibition of wild-type human full length PHKG1 (M1 to Y387 residues) expressed in Escherichia coli BL21 assessed as residual activity at 1000 nM after 30 mins by Kinomescan method relative to control. In short, it runs like this:
as §2

Assay [17] addresses Serine/threonine-protein kinase pim-2 (Homo sapiens) (UniProt Q9P1W9). In words: Inhibition of wild-type human partial length PIM2 (M1 to E291 residues) expressed in Escherichia coli BL21 assessed as residual activity at 1000 nM after 30 mins by Kinomescan method relative to control.
The target in assay [18] is Ribosomal protein S6 kinase alpha-1 (Homo sapiens) (UniProt Q15418). As to the kind of experiment: Inhibition of wild-type human partial length C-terminal RSK1 kinase domain 2 (P360 to L681 residues) expressed in Escherichia coli BL21 assessed as residual activity at 1000 nM after 30 mins by Kinomescan method relative to control.
For assay [19], the target named is Ribosomal protein S6 kinase alpha-3 (Homo sapiens) (UniProt P51812). In words: Inhibition of wild-type human partial length C-terminal RSK3 kinase domain 2 (V403 to K700 residues) expressed in Escherichia coli BL21 assessed as residual activity at 1000 nM after 30 mins by Kinomescan method relative to control.
The target of assay [20] is Dual specificity protein kinase TTK (Homo sapiens) (UniProt P33981). As to the kind of experiment: Inhibition of wild-type human partial length TTK (N505 to V798 residues) expressed in Escherichia coli BL21 assessed as residual activity at 1000 nM after 30 mins by Kinomescan method relative to control.
Assay [21] has as its target Serine/threonine-protein kinase WNK4 (Homo sapiens) (UniProt Q96J92). As to the kind of experiment: Inhibition of wild-type human partial length WNK4 (A31 to D461 residues) expressed in HEK293 cells assessed as residual activity at 1000 nM after 30 mins by Kinomescan method relative to control. The class given is cell-based.

Turning to `COc1cc(OC)c(Cl)c(N2Cc3cnc(Nc4ccc(F)cc4)nc3N(C3CCN(C(=O)/C=C/CN(C)C)CC3)C2=O)c1Cl`, in the assay with SW780, the IC50 came to 16.1 nM. Moreover, the Activity in assay [1] was 96%; in assay [2], 68%; in [3] it was 87%; in assay [4], 97%; in assay [5], 100%; in [6], 100%. Further, the Activity amounted to 100% in assay [7]; 1% in assay [8]; 100% in assay [9]; 41% in assay [10]; 100% in assay [11]; 100% in assay [12]. The Activity in assay [13] came to 100%; in [14] it was 99%; in assay [15], 81%; in assay [16], 92%; in [17], 83%; in [18] it was 94%. In addition, the Activity in assay [19] amounted to 88%; in [20], 86%; in [21], 100%.
